≈ marks a conversion by molar mass, not a printed value.
Assays:
Type in all cases: functional
Candida albicans [1] = test: Antifungal activity against Candida albicans cgmcc 2.2086 after 48 hrs by broth microdilution method; conditions: cgmcc 2.2086, 48 h
In short: (§1)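 Modified CLSI M27-A2 broth microdilution. Yeast at (0.5−1) × 10^3 CFU/mL in MOPS-buffered RPMI 1640 was mixed 1:1 with peptide serially diluted in 0.2% BSA and incubated 48 h at 28 °C. Absorbance was read at 492 nm; MIC is the lowest concentration inhibiting 95% of growth. Triplicate, three biological replicates.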

Candida albicans [2] = test: Antifungal activity against Candida albicans SP3931 after 48 hrs by broth microdilution method; conditions: SP3931, 48 h; in short: as §1
Candida albicans [3] = test: Antifungal activity against Candida albicans SP3903 after 48 hrs by broth microdilution method; conditions: SP3903, 48 h; in short: as §1
Candida albicans [4] = test: Antifungal activity against Candida albicans SP3902 after 48 hrs by broth microdilution method; conditions: SP3902, 48 h; in short: as §1
Candida albicans [5] = test: Antifungal activity against Candida albicans SP3876 after 48 hrs by broth microdilution method; conditions: SP3876, 48 h; in short: as §1
Candida albicans [6] = test: Antifungal activity against Candida albicans isolated from alveolar fluid after 48 hrs by broth microdilution method; in short: as §1
Candida albicans [7] = test: Antifungal activity against fluconazole-resistant Candida albicans 56452 after 48 hrs by broth microdilution method; conditions: Candida albicans, 56452, 48 h; in short: as §1
Candida albicans [8] = test: Antifungal activity against fluconazole-resistant Candida albicans 56214 after 48 hrs by broth microdilution method; conditions: Candida albicans, 56214, 48 h; in short: as §1
Candida albicans [9] = test: Antifungal activity against Candida albicans 14936 after 48 hrs by broth microdilution method; conditions: Candida albicans, 14936, 48 h; in short: as §1
Candida albicans [10] = test: Antifungal activity against fluconazole-resistant Candida albicans 17546 after 48 hrs by broth microdilution method; conditions: Candida albicans, 17546, 48 h; in short: as §1
Candida tropicalis [11] = test: Antifungal activity against Candida tropicalis cgmcc 2.1975 after 48 hrs by broth microdilution method; conditions: cgmcc 2.1975, 48 h
In short: (§2)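 Modified CLSI M27-A2 broth microdilution. Yeast were suspended in MOPS-buffered RPMI 1640 at a final (0.5−1) × 10^3 CFU/mL and mixed 1:1 with peptide serially diluted in 0.2% BSA. Plates were incubated 48 h at 28 °C and read at A492. MIC is the lowest concentration giving 95% inhibition. Run in triplicate with three biological replicates.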

Pichia kudriavzevii [12] = test: Antifungal activity against Candida krusei cgmcc 2.1857 after 48 hrs by broth microdilution method; conditions: cgmcc 2.1857, 48 h; in short: as §2
Candida parapsilosis [13] = test: Antifungal activity against Candida parapsilosis cgmcc 2.3989 after 48 hrs by broth microdilution method; conditions: Lodderomyces parapsilosis, cgmcc 2.3989, 48 h; in short: as §2
Candida albicans [14] = test: Fungicidal activity against Candida albicans cgmcc 2.2086 after 96 hrs; conditions: cgmcc 2.2086, 96 h, read-out: MFC99.9
In short: (§3)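 After the 48 h, 28 °C broth microdilution in MOPS-buffered RPMI 1640 (inoculum (0.5−1) × 10^3 CFU/mL), 50 μL from each well was plated on YM agar for a further 48 h at 28 °C. MFC is the lowest concentration killing at least 99.9% of cells. Triplicate, three biological replicates.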

Candida albicans [15] = test: Fungicidal activity against Candida albicans SP3931 after 96 hrs; conditions: SP3931, 96 h, read-out: MFC99.9; in short: as §3
Candida albicans [16] = test: Fungicidal activity against Candida albicans SP3903 after 96 hrs; conditions: SP3903, 96 h, read-out: MFC99.9; in short: as §3
Candida albicans [17] = test: Fungicidal activity against Candida albicans SP3902 after 96 hrs; conditions: SP3902, 96 h, read-out: MFC99.9; in short: as §3
Candida albicans [18] = test: Fungicidal activity against Candida albicans SP3876 after 96 hrs; conditions: SP3876, 96 h, read-out: MFC99.9; in short: as §3
Candida albicans [19] = test: Fungicidal activity against Candida albicans isolated from alveolar fluid after 96 hrs; conditions: read-out: MFC99.9; in short: as §3
Candida albicans [20] = test: Fungicidal activity against fluconazole-resistant Candida albicans 56452 after 96 hrs; conditions: Candida albicans, 56452, 96 h; read-out: MFC99.9; in short: as §3
Candida albicans [21] = test: Fungicidal activity against fluconazole-resistant Candida albicans 56214 after 96 hrs; conditions: Candida albicans, 56214, 96 h; read-out: MFC99.9; in short: as §3
Candida albicans [22] = test: Fungicidal activity against Candida albicans 14936 after 96 hrs; conditions: Candida albicans, 14936, 96 h; read-out: MFC99.9; in short: as §3
Candida albicans [23] = test: Fungicidal activity against fluconazole-resistant Candida albicans 17546 after 96 hrs; conditions: Candida albicans, 17546, 96 h; read-out: MFC99.9; in short: as §3
Candida tropicalis [24] = test: Fungicidal activity against Candida tropicalis cgmcc 2.1975 after 96 hrs; conditions: cgmcc 2.1975, 96 h, read-out: MFC99.9
In short: (§4)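 Wells from the 48 h, 28 °C RPMI 1640/MOPS microdilution plates were plated on YM agar and incubated a further 48 h at 28 °C. MFC is the lowest concentration killing at least 99.9% of cells. Run in triplicate with three biological replicates.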

Pichia kudriavzevii [25] = test: Fungicidal activity against Candida krusei cgmcc 2.1857 after 96 hrs; conditions: cgmcc 2.1857, 96 h, read-out: MFC99.9; in short: as §4
Candida parapsilosis [26] = test: Fungicidal activity against Candida parapsilosis cgmcc 2.3989 after 96 hrs; conditions: Lodderomyces parapsilosis, cgmcc 2.3989, 96 h; read-out: MFC99.9; in short: as §4
Candida albicans [27] = test: Antifungal activity against Candida albicans cgmcc 2.2086 in presence of NaCl by broth dilution method
Candida albicans [28] = test: Antifungal activity against Candida albicans cgmcc 2.2086 in presence of KCl by broth dilution method
Candida albicans [29] = test: Antifungal activity against Candida albicans cgmcc 2.2086 in presence of NH4Cl by broth dilution method
Candida albicans [30] = test: Antifungal activity against Candida albicans cgmcc 2.2086 in presence of MgCl2 by broth dilution method
Candida albicans [31] = test: Antifungal activity against Candida albicans cgmcc 2.2086 in presence of CaCl2 by broth dilution method
Candida albicans [32] = test: Antifungal activity against Candida albicans cgmcc 2.2086 in presence of ZnCl2 by broth dilution method
Candida albicans [33] = test: Antifungal activity against Candida albicans cgmcc 2.2086 in presence of FeCl3 by broth dilution method
Candida albicans [34] = test: Antifungal activity against Candida albicans cgmcc 2.2086 in presence of 12.5% human heat-inactivated serum by broth dilution method
Candida albicans [35] = test: Antifungal activity against Candida albicans cgmcc 2.2086 in presence of 25% human heat-inactivated serum by broth dilution method
Candida albicans [36] = test: Antifungal activity against Candida albicans cgmcc 2.2086 in presence of 50% human heat-inactivated serum by broth dilution method
Candida albicans [37] = test: Antifungal activity against Candida albicans 58288 after 48 hrs by broth microdilution method; conditions: Candida albicans, 58288, 48 h; in short: as §1
Candida albicans [38] = test: Fungicidal activity against Candida albicans 58288 after 96 hrs; conditions: Candida albicans, 58288, 96 h; read-out: MFC99.9; in short: as §3

## C[C@@H]1[C@H](O)[C@@H](C)/C=C/C=C/C=C/C=C/C=C/C=C/C=C/[C@H](O[C@@H]2O[C@H](C)[C@@H](O)[C@H](N)[C@@H]2O)C[C@@H]2O[C@](O)(C[C@@H](O)C[C@@H](O)[C@H](O)CC[C@@H](O)C[C@@H](O)CC(=O)O[C@H]1C)C[C@H](O)[C@H]2C(=O)O [AMPHOTERICIN B]
Candida albicans [1]
  MIC95: 1 µM (≈ 0.924 µg/mL)
Candida albicans [2]
  MIC95: 0.25 µM (≈ 0.231 µg/mL)
Candida albicans [3]
  MIC95: 0.125 µM (≈ 0.116 µg/mL)
Candida albicans [4]
  MIC95: 0.25 µM (≈ 0.231 µg/mL)
Candida albicans [5]
  MIC95: 0.25 µM (≈ 0.231 µg/mL)
Candida albicans [6]
  MIC95: 1 µM (≈ 0.924 µg/mL)
Candida albicans [7]
  MIC95: 1 µM (≈ 0.924 µg/mL)
Candida albicans [8]
  MIC95: 1 µM (≈ 0.924 µg/mL)
Candida albicans [9]
  MIC95: 0.25 µM (≈ 0.231 µg/mL)
Candida albicans [10]
  MIC95: 0.25 µM (≈ 0.231 µg/mL)
Candida tropicalis [11]
  MIC95: 1 µM (≈ 0.924 µg/mL)
Pichia kudriavzevii [12]
  MIC95: 1 µM (≈ 0.924 µg/mL)
Candida parapsilosis [13]
  MIC95: 2 µM (≈ 1.85 µg/mL)
Candida albicans [14]
  MFC: 1 µM (≈ 0.924 µg/mL)
Candida albicans [15]
  MFC: 1 µM (≈ 0.924 µg/mL)
Candida albicans [16]
  MFC: 1 µM (≈ 0.924 µg/mL)
Candida albicans [17]
  MFC: 1 µM (≈ 0.924 µg/mL)
Candida albicans [18]
  MFC: 0.5 µM (≈ 0.462 µg/mL)
Candida albicans [19]
  MFC: 2 µM (≈ 1.85 µg/mL)
Candida albicans [20]
  MFC: 2 µM (≈ 1.85 µg/mL)
Candida albicans [21]
  MFC: 2 µM (≈ 1.85 µg/mL)
Candida albicans [22]
  MFC: 0.5 µM (≈ 0.462 µg/mL)
Candida albicans [23]
  MFC: 1 µM (≈ 0.924 µg/mL)
Candida tropicalis [24]
  MFC: 2 µM (≈ 1.85 µg/mL)
Pichia kudriavzevii [25]
  MFC: 1 µM (≈ 0.924 µg/mL)
Candida parapsilosis [26]
  MFC: 2 µM (≈ 1.85 µg/mL)
Candida albicans [27]
  MIC: 1 µM
Candida albicans [28]
  MIC: 1 µM
Candida albicans [29]
  MIC: 1 µM
Candida albicans [30]
  MIC: 1 µM
Candida albicans [31]
  MIC: 2 µM
Candida albicans [32]
  MIC: 1 µM
Candida albicans [33]
  MIC: 1 µM
Candida albicans [34]
  MIC: 1 µM
Candida albicans [35]
  MIC: 1 µM
Candida albicans [36]
  MIC: 1 µM
Candida albicans [37]
  MIC95: 0.5 µM (≈ 0.462 µg/mL)
Candida albicans [38]
  MFC: 2 µM (≈ 1.85 µg/mL)

Reference: ChEMBL document CHEMBL4177755, “Combating Drug-Resistant Fungi with Novel Imperfectly Amphipathic Palindromic Peptides” (J Med Chem, 2018)
